Screens deposited in PubChem BioAssay by Columbia University Molecular Screening Center.
INS promoter act = TRM-6 insulin promoter activation. activation, % at 2 µM. hit rate 0.81% among 130,000. TRM-6 cells (human fetal islet line), insulin promoter eGFP reporter, imaging; plate-scaled: unstimulated 0, stimulated control 100;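 active = activation at 2 µM above a set limit, confirmed on inspection of the cell images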;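 note: share of cells whose green reporter signal exceeds an intensity cutoff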
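Material: TRM-6 insulin promoter–eGFP reporter cells. Buffer or medium: Low-glucose (5.5 mM) medium with tamoxifen. Probe or stimulus: tamoxifen at 0.75 µM added at seeding for reporter induction. Times: tamoxifen pre-incubation 15 h overnight, then compound exposure 48 h at 37 °C. Detection: high-content imaging of fixed cells with Hoechst nuclear stain.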
Hits are given with their value; i = inactive; [ ] = remark or other dose. Shown is part of a subset that was picked to be rich in hits.

SMILES	INS promoter act
Cc1cc(C)n2nc(N)c(N=Nc3cccc(Cl)c3)c2n1	i
O=C(Cn1nnc(-c2ccc(CN3CCOCC3)cc2)n1)N(c1ccccc1)c1ccccc1	i
O=C(COC(=O)c1cccnc1Cl)c1ccc(F)cc1	426
COC(=O)c1[nH]c2ccc(C)cc2c1NC(=O)CN1CCCc2ccccc21	i
Cc1nnc(N2CCN(C)CC2)c2nn(-c3ccc(Cl)cc3)c(C)c12	i
CCNC(=S)Nc1cc(Cl)ccc1Oc1ccccc1	i
CC(=O)O[C@H]1C[C@@]2(C)[C@@H](C[C@@H](O)[C@H]3[C@@]4(C)CC[C@@H](O)[C@@H](C)C4CC[C@@]32C)/C1=C(\CCC=C(C)C)C(=O)O (some centres undefined)	i
COc1ccc(/C=N/NC(=O)c2ccncc2)cc1Cn1nc([N+](=O)[O-])c(Br)c1C	394
Cc1cc(NC(=O)/C=C/c2cccc(Cl)c2)n(-c2nc3ccccc3[nH]2)n1	300
COc1cccc(-n2nnnc2SCC(=O)c2cc(OC)ccc2OC)c1	i
O=C(COC(=O)CNC(=O)c1ccccc1F)Nc1cccc(S(=O)(=O)N2CCCCCC2)c1	i
Cc1ccccc1NS(=O)(=O)c1ccc2[nH]c(=O)[nH]c2c1	i
CC(=O)Nc1nc(-c2ccccc2)nc(C)c1C(C)=O	i
CCc1ccccc1NC(=O)c1ccc([N+](=O)[O-])s1	i
CC(C)Sc1nc2ccccc2[nH]1	i
O=C(CSc1ccc(-c2ccccn2)nn1)NCc1ccccc1	i
Cc1ccc(-n2nnnc2SCc2nnc(-c3ccccc3Br)o2)c(C)c1	i
O=C1c2ccccc2C(=O)N1CN(C(=O)c1ccccc1[N+](=O)[O-])c1ccc(F)cc1	i
CC(=O)Nc1ccc(S(=O)(=O)NCCc2ccccn2)cc1	i
c1ccc(Nc2nc(-c3cccnc3)cs2)nc1	i
CN(C(=O)CSc1nc(-c2ccccc2)cn1N)C(c1ccccc1)c1ccccc1	82
Cc1ccc(C2=NNC(=O)C(P(=O)(c3ccccc3)c3ccccc3)C2)cc1 (centres undefined)	i
C=C(C)CNC(=S)NNC(=O)c1ccc(Br)cc1	i
Cc1ccccc1CN1CCN(S(C)(=O)=O)CC1	444
CCOC(=O)C1CN(S(=O)(=O)c2ccc(C)cc2)CCN1S(=O)(=O)c1ccc(C)cc1 (centres undefined)	i
SMILES	INS promoter act
COc1ccc2[nH]c(=O)c(CN(C(=O)c3ccccn3)c3ccccc3)cc2c1	200.0
C=C(C)C1CCC(C)=C1COC(=O)Nc1ccccc1 (centres undefined)	i
COC(=O)c1nnn(CC(=O)Nc2cccc(OC)c2)c1C(=O)OC	i
Cc1nnc(NC(=O)CSc2ncn(-c3ccccc3)n2)s1	i
O=[N+]([O-])c1ccc(/C=C/C2=NN(c3ccccc3)C(c3ccco3)C2)cc1 (centres undefined)	285[fluoresces]
CCC(CC)C(=O)Nc1cccc(C(=O)Nc2nccs2)c1	75.7
O=C(c1ccc(-c2ccc([N+](=O)[O-])cc2)o1)N1CCCCC1	i
CCOC(=O)c1c(C)cc(C)n2c1nc1ccccc12	i
C=CCn1c(SCC(=O)N2CCc3ccccc3C2)nc2sc(C)c(C)c2c1=O	i
COc1cc(C2NC(=O)C(C#N)=C(S)N2c2ccccc2)ccc1OC(C)C (centres undefined)	i
CCOC(=O)/C=C1\NC(C)(C)Cc2cc(OC)c(OC)cc21	i
COc1cccc(/C=C/C(=O)c2ccc[nH]2)c1	i
COC(=O)CC(c1ccc(C(C)C)cc1)n1cccc1 (centres undefined)	i
C=CCn1c(N)cc(=O)nc1SCC(=O)NC(C)c1ccccc1 (centres undefined)	i
CCC(=O)Nc1ccnc(-c2cccnc2)n1	i
COc1ccc(N2CCN(C(=O)c3c(C)nn(-c4ccccc4)c3C)CC2)cc1	i
Cn1c(Nn2cnnc2)nc2ccccc21	121.4
Cc1ccc(C(=O)Nc2nc(=O)n(C(=O)c3ccccc3Cl)s2)cc1	84
C=CCN1C(=O)c2cccc3c(N4CCCCC4)ccc(c23)C1=O	669.2
COC(=O)C1CCN(C(=O)CCCOc2ccccc2)CC1	i
Cc1cccc2cc(CN(Cc3ccccc3)C(=O)N3CCOCC3)c3nnnn3c12	i
CC(NC(=O)CSc1nc(=O)cc(N)n1-c1ccccc1)c1ccccc1 (centres undefined)	i
CCN1C(=O)/C(=C/C=C2/Sc3ccc4ccccc4c3N2CCO)SC1=S	i
COC(=O)c1cn(C(=O)c2ccc(Br)o2)c2ccccc12	i
CN1CCC(=NNC(=O)CN(c2ccc(Oc3ccccc3)cc2)S(C)(=O)=O)CC1	454.5
CCC(C)NC(=O)c1n[nH]c(=O)c2ccccc12 (centres undefined)	i
CN1C(=O)CC(N2CCN(c3ccccc3)CC2)C1=O (centres undefined)	i
